Compound activity: PubChem, Johns Hopkins Ion Channel Center
Only some compounds are listed: those with a hit (about 2.3% of all), similar ones and a draw of the others.
TRPC4 PAM = TRPC4 (mouse) allosteric potentiation; Q9QUQ5; HEK293 TRPC4beta/mu-opioid, DAMGO EC20, Fluo-4 Ca2+ flux; active compounds read high; B-score at 10 µM; 310,000 compounds, 0.42% hits;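 active = B-score of calcium response area above 5 SD of library B-scores, with initial fluorescence ratio within 5 SD of library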
Target sequence (Q9QUQ5 whole entry, looked up): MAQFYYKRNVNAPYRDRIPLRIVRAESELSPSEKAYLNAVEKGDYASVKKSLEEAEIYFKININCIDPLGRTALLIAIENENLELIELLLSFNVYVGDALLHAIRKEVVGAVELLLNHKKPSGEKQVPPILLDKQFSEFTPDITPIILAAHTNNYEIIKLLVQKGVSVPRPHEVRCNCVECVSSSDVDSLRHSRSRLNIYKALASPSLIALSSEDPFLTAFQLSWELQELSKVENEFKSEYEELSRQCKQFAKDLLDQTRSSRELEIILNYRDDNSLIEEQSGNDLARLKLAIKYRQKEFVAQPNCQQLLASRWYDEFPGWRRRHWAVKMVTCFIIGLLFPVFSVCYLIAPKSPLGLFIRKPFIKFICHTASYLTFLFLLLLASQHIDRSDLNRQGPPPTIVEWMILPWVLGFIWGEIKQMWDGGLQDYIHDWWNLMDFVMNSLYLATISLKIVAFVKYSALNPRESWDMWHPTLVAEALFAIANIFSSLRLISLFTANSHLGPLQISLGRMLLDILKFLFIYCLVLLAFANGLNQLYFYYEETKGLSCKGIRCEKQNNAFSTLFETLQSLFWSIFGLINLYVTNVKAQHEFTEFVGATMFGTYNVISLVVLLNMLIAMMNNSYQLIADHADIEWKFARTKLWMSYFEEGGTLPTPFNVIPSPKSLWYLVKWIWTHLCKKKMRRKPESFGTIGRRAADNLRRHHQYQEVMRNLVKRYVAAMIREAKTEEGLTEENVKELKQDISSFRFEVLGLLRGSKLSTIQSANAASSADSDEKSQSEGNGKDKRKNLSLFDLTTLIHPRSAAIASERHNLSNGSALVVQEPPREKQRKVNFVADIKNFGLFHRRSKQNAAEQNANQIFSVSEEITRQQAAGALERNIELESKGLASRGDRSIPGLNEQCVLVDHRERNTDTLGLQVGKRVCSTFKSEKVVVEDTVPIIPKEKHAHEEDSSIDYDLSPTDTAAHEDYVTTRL
TRPC6 activator = activators of mouse TRPC6 channel. Q61143. HEK293-TRPC6 membrane potential dye fluorescence; active compounds read high. B-score at 10 µM. 310,000 compounds, 0.13% hits. AID 2550;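 active = B-score of the integrated fluorescence ratio above library mean plus 3 SD, and starting fluorescence ratio within library mean plus 5 SD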;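 also: higher score means more depolarization so channel activation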
TRPC4 inh = blocks the mouse TRPC4 cation channel | Q9QUQ5 | HEK293 TRPC4beta/mu-opioid, DAMGO-evoked Fluo4 calcium flux; active compounds read low | B-score at 10 µM | 300,000 compounds, 0.39% hits | AID 2247;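 active = B-score over 3 SD under the library average, no early fluorescence shift, positive overall ratio signal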
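Assay system – HEK293 line stably carrying TRPC4beta and mu-opioid receptor · Doses – single dose · Detection – Fluo4 calcium-dye fluorescence, kinetic read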
TRPC4 agonist = opens the mouse TRPC4 cation channel; Q9QUQ5; HEK293 TRPC4beta/mu-opioid, Fluo4 calcium fluorescence; active compounds read high; B-score at 10 µM; 310,000 compounds, 0.49% hits; AID 2237;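 active = B-score above 5 SD of library B-scores, and initial fluorescence ratio not above library mean plus 5 SD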;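 also: positive B-score marks a calcium rise read as TRPC4 activation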
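System – HEK293 cells stably co-expressing mouse TRPC4beta and mu-opioid receptor · Signal – Fluo4 calcium-sensitive dye fluorescence, kinetic, 1 Hz baseline · Benchmarks – buffer (low) and maximal DAMGO (high) · Read-out – B score of integrated fluorescence ratio per well · Incubation – dye loading 45 min room temperature, 110 s kinetic read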
TRPC6 inhibitor = blocks the mouse TRPC6 cation channel; B-score at 10 µM; HEK293-TRPC6, membrane potential dye, ACh-evoked depolarization; active compounds read low; 310,000 compounds, 1.1% hits; AID 2553; Q61143;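 active = B-score under library mean minus 3 SD, initial fluorescence not abnormally high, positive integrated signal ratio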;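 also: B-score derived from integrated fluorescence ratio over the kinetic read; more negative B-score means stronger inhibition of depolarization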
TRPC4 sel inh 2 = second selectivity test of TRPC6 inhibitors: effect on mouse TRPC4; shares compounds with TRPC6 inhibitor; HEK293 TRPC4/MOR, membrane potential dye fluorescence; channel activated by saturating DAMGO dose; inhibition, % at 10 µM; 920 compounds, 42% hits;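 active = compounds whose fluorescence signal differed from control wells by over 3 SD, either direction, in both duplicate plates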
TRPC4 spec = tests whether TRPC6 inhibitors also affect mouse TRPC4 | HEK293 TRPC4/mu-opioid, membrane potential fluorescence | 920 compounds, 61% hits | shares compounds with TRPC6 inhibitor | activity change, negative = inhibition, % at 10 µM;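 active = rise or fall in signal beyond 3 SD of buffer-only wells in both replicate plates, either sign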;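 also: integrated kinetic ratio of fluorescence range over baseline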
HEK293 MPD ctr 2-1 = second counter-screen for TRPC6 inhibitors: parental HEK293 cells | AID 2779 | 920 compounds, 31% hits | shares compounds with TRPC6 inhibitor | parental HEK293 membrane potential dye fluorescence; maximal acetylcholine challenge after compound addition | signal change vs control, % at 10 µM;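 active = membrane potential signal moving either way by over 3 SD of the maximum-effect control, in both duplicate plates, meaning non-specific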
HEK293 MPD ctr-1 = parental HEK293 nonspecific activity of TRPC6 inhibitors. membrane potential signal change, % at 10 µM. AID 2780. shares compounds with TRPC6 inhibitor. parental HEK293 membrane potential dye fluorescence. 920 compounds, 60% hits;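 active = membrane potential signal shifting up or down by more than 3 SD of buffer-only wells, on both duplicate plates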
HEK293 MPD ctr-2 = counter-screen for TRPC6 modulators: effect in parental HEK293 cells. shares compounds with TRPC6 inhibitor. membrane potential dye fluorescence. membrane potential signal change, % at 10 µM. 2,400 compounds, 51% hits;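 active = membrane potential signal moves up or down beyond 5 SD from buffer-only wells, on both duplicate plates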
HEK293 MPD ctr 2-2 = parental HEK293 nonspecific activity of TRPC6 modulators, second screen. shares compounds with TRPC6 inhibitor. membrane potential dye fluorescence; after compound, maximal acetylcholine stimulation. inhibition, % at 10 µM. 2,400 compounds, 14% hits. AID 488926;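 active = membrane potential signal drops by more than 5 SD from the mean control signal, in both duplicate plates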
TRPC4 ctr mod = selectivity of TRPC6 modulators against mouse TRPC4 | shares compounds with TRPC6 inhibitor | HEK293 TRPC4/mu-opioid, membrane potential fluorescence | percent change from control (negative = decrease, positive = increase), % at 10 µM | 2,400 compounds, 69% hits | AID 488927;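 active = membrane potential signal moved up or down beyond 5 SD of buffer control wells, in both duplicate plates, actives on both sides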
TRPC4 ctr inh 2 = mouse TRPC4 off-target activity of TRPC6 modulators, second screen. shares compounds with TRPC6 inhibitor. HEK293 TRPC4/mu-opioid, membrane potential dye fluorescence; stimulated with maximal-effect DAMGO. inhibition, % at 10 µM. 2,400 compounds, 55% hits. AID 488928;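 active = drop in membrane potential signal beyond 5 SD of the control wells in both duplicate plates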;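 also: TRPC4 counter screen for TRPC6 hits run under conditions tuned for TRPC6 not TRPC4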
TRPC6 inh conf = confirmation of mouse TRPC6 inhibitors | shares compounds with TRPC6 inhibitor | HEK293-TRPC6, membrane potential dye, ACh-evoked depolarization | inhibition, % at 10 µM | 3,300 compounds, 43% hits | AID 488960;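 active = fluorescence ratio falls more than 5 SD below the full-stimulation control mean, in both duplicate runs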;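 also: integrated fluorescence ratio of peak minus minimum over baseline after agonist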
TRPC6 act conf = confirmation of mouse TRPC6 activators. shares compounds with TRPC6 inhibitor. HEK293-TRPC6 membrane potential dye fluorescence, FDSS. activation, % at 10 µM. 2,800 compounds, 11% hits;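 active = ratio signal rise beyond 5 SD above unstimulated control wells' mean, seen in both duplicate runs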
A number is an active result; - = inactive; . = no result given.

SMILES | TRPC4 PAM | TRPC6 activator | TRPC4 inh | TRPC4 agonist | TRPC6 inhibitor | HEK293 MPD ctr-2 | HEK293 MPD ctr 2-2 | TRPC4 ctr mod | TRPC4 ctr inh 2 | TRPC6 inh conf | TRPC6 act conf | others
Cc1ccc(NC(=O)c2cc(-c3cccs3)nc3ccccc23)nc1 | - | - | - | - | -6.4 | - | - | - | 39% | - | -
N=c1c(C(=O)NCc2ccco2)cc2c(=O)n3ccccc3nc2n1C1CCCC1 | - | - | - | - | -5.3 | -71.5% | - | -32.5% | 37.0% | 45.5% | -
CC(=O)c1cccc(NC(=S)N2CCN(c3ccccn3)CC2)c1 | - | - | - | - | - | . | . | . | . | . | .
CCCCCCCCCCCC(=O)NC(C(=O)OCC)C(O)c1cccc([N+](=O)[O-])c1 (configuration not stated) | - | - | - | - | - | . | . | . | . | . | .
S=c1[nH]ncn1/N=C/c1ccccn1 | - | - | - | - | - | . | . | . | . | . | .
O=C(Nc1ccc(N2C(=O)CCC2=O)cc1Cl)c1cccs1 | - | - | - | - | - | . | . | . | . | . | .
Cc1cccc(C)c1Nc1c(-c2ccc(N3CCOCC3)cc2)nc2ncccn12 | - | - | - | - | -8.04 | -123.0% | 56.5% | -27.5% | 97.0% | 76.0% | -
CC(C)c1ccc(S(=O)(=O)N2CCN(C(=O)c3ccco3)CC2)cc1 | - | 11.7 | - | - | -11.3 | - | - | 11.5% | - | 105.5% | 122.5%
COc1ccccc1CNC(=O)C1CC2Cn3c(nc4ccccc43)C2N1C (configuration not stated) | - | 12.6 | - | - | - | - | - | - | - | - | -
COc1ccccc1Nc1nnc(SCC(=O)N2CCCC2=O)s1 | - | - | - | - | -5.1 | - | - | - | - | - | -
CCOc1cc(CNc2ccc3c(c2)OCCO3)cc(Br)c1OCC | - | - | - | - | - | . | . | . | . | . | .
CCCCOc1ccc(Cl)cc1Nc1nc(NCCO)nc(N2CCCC2)n1 | - | - | - | - | - | . | . | . | . | . | .
CCC(C)NC(=O)CCC(=O)Nc1ccc2nc(N3CCOCC3)cc(C)c2c1 (configuration not stated) | - | - | - | - | -5.54 | -260.0% | - | -43.5% | 38.0% | 40.0% | -
O=C1CNC(=O)/C(=C\c2ccccc2)N1 | - | - | - | - | - | . | . | . | . | . | .
CC(C)n1c(=NC(=O)c2ccco2)c(C#N)cc2c(=O)n3ccccc3cc21 | - | - | - | - | -6.1 | -86% | - | -24% | - | - | -
CN1C(=O)C(=O)/C(=C(/O)c2ccc(Br)cc2)C1c1ccc(F)cc1 (configuration not stated) | - | - | - | - | - | . | . | . | . | . | .
